Activity calls are given as the source filed them. The rule behind the calls is not given here.

Data set [1] deals with Receptor-type tyrosine-protein kinase FLT3 (Homo sapiens) (UniProt P36888). The data set is described as follows: Inhibition of FLT3 (unknown origin) by FRET-based homogenous assay.
A short description of data set [2]: Cell cycle arrest in human HCT116 cells at 500 to 2500 nM after 2 days by flow cytometry. In kind it is functional, cell-based. The note with it: HCT-116.
Data set [3] addresses T1, Dual specificity protein kinase TTK (Homo sapiens, UniProt P33981).
T1 sequence (P33981 whole entry): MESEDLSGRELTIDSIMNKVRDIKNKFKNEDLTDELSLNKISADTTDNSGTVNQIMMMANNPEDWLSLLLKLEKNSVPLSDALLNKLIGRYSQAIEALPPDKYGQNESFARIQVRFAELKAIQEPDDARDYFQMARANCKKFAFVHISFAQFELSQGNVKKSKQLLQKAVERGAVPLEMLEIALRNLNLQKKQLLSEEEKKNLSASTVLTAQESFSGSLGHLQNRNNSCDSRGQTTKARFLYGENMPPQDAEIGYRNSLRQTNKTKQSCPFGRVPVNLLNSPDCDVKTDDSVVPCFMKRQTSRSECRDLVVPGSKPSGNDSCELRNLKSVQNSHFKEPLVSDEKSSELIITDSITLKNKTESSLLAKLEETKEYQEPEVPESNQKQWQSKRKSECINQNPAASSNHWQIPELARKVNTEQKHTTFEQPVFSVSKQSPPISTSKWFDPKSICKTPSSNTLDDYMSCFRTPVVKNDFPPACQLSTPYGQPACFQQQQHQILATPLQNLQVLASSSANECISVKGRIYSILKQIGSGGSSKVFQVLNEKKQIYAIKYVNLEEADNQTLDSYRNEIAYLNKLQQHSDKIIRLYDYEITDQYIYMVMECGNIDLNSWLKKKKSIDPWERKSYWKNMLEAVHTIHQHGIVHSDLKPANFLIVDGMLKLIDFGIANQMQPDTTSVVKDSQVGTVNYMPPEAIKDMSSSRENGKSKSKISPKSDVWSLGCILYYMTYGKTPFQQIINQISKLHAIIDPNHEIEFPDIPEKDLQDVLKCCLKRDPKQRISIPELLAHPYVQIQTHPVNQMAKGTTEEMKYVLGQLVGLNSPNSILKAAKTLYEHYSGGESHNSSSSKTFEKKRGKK
The data set is described as follows: Inhibition of GST-fused full length human TTK compound pre-incubated for 15 mins prior ATP addition by MBP-based assay.

The nature of data set [4]: Antitumor activity against human HCT116 cells xenografted in SCID mouse assessed as tumor growth inhibition at 15 mg/kg, ip qd for 5 days. In kind it is functional. The following applies: HCT-116, ip, 120 h, route intraperitoneal, read-out: TGI. In a few lines: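 HCT116 xenografts were grown in mice and dosed by the intraperitoneal route once daily. Tumor volume was tracked and compared with a negative-control arm, and the result was expressed as percent tumor growth inhibition. Body weight was monitored across all arms.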

For data set [5], the target named is T1, Dual specificity protein kinase TTK. The data set is described as follows: Inhibition of SUMO-tagged human TTK (1-275 residues) compound pre-incubated for 15 mins prior ATP addition by MBP-based assay.
A further data set concerns the target Cytochrome P450 2C19 (Homo sapiens, UniProt P33261). The data set is described as follows: Inhibition of CYP2C19 in supersomes (unknown origin) using MFC as substrate after 30 mins. In kind it is ADME.
A short description of data set [6]: Permeability of the compound at pH 7.4 by PAMPA. Format: ADME. The following applies: read-out: permeability.
Data set [7] can be described thus: Solubility of the compound at pH 7.4. Format: physicochemical. The following applies: buffer.
Data set [8] addresses T2, Serine/threonine-protein kinase PLK4 (Homo sapiens, UniProt O00444).
T2 sequence (O00444 whole entry): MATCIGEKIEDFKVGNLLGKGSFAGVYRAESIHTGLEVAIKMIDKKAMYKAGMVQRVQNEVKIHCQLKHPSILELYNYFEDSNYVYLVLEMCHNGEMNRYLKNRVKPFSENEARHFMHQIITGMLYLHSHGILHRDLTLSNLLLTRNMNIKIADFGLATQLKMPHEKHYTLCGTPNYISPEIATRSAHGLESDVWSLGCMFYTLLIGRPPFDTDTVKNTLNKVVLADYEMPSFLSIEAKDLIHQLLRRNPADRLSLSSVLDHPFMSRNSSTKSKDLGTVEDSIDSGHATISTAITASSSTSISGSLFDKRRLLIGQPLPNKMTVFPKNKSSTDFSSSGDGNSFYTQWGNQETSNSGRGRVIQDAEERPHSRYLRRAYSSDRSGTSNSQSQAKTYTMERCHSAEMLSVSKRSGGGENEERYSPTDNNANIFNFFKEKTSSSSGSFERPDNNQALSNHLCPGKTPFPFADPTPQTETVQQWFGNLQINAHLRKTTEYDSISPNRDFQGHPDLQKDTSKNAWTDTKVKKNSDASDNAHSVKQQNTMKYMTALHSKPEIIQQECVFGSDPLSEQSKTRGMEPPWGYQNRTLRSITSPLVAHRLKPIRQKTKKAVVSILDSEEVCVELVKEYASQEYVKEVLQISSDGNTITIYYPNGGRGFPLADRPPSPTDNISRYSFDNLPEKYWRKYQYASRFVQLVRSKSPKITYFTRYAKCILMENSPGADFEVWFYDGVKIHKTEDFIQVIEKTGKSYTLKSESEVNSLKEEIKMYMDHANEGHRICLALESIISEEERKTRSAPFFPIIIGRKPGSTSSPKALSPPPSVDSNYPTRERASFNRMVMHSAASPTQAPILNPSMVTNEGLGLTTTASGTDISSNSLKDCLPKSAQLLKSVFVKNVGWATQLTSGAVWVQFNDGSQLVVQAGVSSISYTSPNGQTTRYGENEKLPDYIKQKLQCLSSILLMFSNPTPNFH
The data set is described as follows: Inhibition of GST-tagged human PLK4 (1-391 residues) phosphorylation by ELISA.

Data set [9] can be described thus: Growth inhibition of human HCT116 cells after 5 days by SRB assay. Format: functional. The following applies: HCT-116, 120 h.
The next data set deals with T3, Cytochrome P450 1A2 (Homo sapiens, UniProt P05177).
T3 sequence (P05177 whole entry): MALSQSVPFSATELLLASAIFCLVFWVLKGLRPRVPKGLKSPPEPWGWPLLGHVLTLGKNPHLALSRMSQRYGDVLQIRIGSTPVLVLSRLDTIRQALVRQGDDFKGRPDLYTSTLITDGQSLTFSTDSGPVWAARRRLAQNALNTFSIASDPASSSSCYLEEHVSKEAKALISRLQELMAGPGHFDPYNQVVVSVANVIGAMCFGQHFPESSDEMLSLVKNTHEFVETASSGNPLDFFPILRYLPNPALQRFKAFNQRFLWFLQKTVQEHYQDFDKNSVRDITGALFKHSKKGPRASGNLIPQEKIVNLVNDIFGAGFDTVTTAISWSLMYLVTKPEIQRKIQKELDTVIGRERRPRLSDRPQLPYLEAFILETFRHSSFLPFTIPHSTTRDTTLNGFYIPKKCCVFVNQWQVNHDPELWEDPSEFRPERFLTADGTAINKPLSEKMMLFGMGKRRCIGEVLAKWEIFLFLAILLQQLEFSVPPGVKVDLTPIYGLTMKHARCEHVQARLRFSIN
The data set is described as follows: Inhibition of CYP1A2 in supersomes (unknown origin) using CEC as substrate after 30 mins. Format: ADME.

Data set [10] deals with T4, Cytochrome P450 3A4 (Homo sapiens, UniProt P08684). The data set is described as follows: Inhibition of CYP3A4 in supersomes (unknown origin) using Dibenzylfluorescein as substrate after 10 mins. Format: ADME.
For data set [11], the target named is T4, Cytochrome P450 3A4. The data set is described as follows: Inhibition of CYP3A4 in supersomes (unknown origin) using 7-benzyloxy-4-trifluoromethylcoumarin as substrate after 30 mins. In kind it is ADME.
Data set [12] concerns the target Serine/threonine-protein kinase Chk2 (Homo sapiens, UniProt O96017). The data set is described as follows: Inhibition of CHK2 (unknown origin) by FRET-based homogenous assay.
The target of the next data set is Cytochrome P450 2D6 (Homo sapiens, UniProt P10635). The data set is described as follows: Inhibition of CYP2D6 in supersomes (unknown origin) using AMMC as substrate after 30 mins. Format: ADME.
Another data set deals with Aurora kinase B (Homo sapiens, UniProt Q96GD4). The data set is described as follows: Inhibition of Aurora B (unknown origin) by FRET-based homogenous assay.
For another data set, the target named is Cytochrome P450 2C9 (Homo sapiens, UniProt P11712). The data set is described as follows: Inhibition of CYP2C9 in supersomes (unknown origin) using MFC as substrate after 30 mins. In kind it is ADME.
Chain of Cytochrome P450 2C9 (P11712 whole entry): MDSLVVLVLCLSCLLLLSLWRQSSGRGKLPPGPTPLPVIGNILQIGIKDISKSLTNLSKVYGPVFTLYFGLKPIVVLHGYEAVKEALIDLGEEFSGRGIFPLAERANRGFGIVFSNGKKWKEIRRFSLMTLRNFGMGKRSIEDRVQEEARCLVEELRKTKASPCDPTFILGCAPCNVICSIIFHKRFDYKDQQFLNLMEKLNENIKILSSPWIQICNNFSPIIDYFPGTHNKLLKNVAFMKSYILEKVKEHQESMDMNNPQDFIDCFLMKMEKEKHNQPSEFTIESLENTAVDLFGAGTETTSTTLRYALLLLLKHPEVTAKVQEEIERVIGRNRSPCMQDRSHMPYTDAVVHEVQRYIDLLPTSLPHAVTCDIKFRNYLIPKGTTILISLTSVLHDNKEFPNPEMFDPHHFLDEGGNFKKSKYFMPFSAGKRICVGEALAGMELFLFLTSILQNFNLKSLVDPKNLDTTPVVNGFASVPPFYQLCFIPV

T4 sequence (P08684 whole entry): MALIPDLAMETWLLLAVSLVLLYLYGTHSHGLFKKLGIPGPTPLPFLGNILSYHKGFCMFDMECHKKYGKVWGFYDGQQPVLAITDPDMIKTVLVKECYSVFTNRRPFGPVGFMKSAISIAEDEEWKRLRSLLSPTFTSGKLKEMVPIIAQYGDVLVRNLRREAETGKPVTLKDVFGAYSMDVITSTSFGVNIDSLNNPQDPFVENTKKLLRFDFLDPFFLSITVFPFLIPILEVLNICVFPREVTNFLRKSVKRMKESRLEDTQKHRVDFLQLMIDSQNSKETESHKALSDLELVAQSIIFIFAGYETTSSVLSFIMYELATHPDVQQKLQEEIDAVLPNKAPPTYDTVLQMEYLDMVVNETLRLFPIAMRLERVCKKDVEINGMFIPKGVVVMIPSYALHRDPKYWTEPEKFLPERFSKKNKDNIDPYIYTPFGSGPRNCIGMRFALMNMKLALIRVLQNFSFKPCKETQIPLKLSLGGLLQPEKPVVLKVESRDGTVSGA
Chain of Serine/threonine-protein kinase Chk2 (O96017 whole entry): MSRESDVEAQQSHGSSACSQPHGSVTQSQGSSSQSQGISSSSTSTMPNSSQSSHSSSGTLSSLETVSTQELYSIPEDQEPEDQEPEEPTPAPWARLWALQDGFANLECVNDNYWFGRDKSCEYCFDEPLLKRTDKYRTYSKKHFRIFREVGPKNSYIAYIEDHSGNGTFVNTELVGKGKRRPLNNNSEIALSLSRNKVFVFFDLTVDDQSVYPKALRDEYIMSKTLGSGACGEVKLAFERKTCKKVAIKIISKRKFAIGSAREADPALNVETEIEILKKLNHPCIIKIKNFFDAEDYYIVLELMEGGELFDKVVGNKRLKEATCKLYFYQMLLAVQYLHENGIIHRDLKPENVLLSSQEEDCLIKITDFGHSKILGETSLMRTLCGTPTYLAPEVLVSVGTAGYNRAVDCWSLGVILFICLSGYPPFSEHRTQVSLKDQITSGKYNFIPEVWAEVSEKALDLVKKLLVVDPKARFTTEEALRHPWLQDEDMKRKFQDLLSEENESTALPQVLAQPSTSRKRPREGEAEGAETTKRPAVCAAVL
Chain of Aurora kinase B (Q96GD4 whole entry): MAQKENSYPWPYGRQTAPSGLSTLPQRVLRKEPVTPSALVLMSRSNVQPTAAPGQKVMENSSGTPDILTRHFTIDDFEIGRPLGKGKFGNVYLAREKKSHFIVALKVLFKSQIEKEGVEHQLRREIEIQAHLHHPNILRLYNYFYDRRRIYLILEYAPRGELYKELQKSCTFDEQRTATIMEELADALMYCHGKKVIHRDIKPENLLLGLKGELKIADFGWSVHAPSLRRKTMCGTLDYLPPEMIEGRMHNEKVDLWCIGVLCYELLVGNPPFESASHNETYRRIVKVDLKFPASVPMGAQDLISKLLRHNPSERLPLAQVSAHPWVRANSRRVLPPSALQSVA
Chain of Cytochrome P450 2C19 (P33261 whole entry): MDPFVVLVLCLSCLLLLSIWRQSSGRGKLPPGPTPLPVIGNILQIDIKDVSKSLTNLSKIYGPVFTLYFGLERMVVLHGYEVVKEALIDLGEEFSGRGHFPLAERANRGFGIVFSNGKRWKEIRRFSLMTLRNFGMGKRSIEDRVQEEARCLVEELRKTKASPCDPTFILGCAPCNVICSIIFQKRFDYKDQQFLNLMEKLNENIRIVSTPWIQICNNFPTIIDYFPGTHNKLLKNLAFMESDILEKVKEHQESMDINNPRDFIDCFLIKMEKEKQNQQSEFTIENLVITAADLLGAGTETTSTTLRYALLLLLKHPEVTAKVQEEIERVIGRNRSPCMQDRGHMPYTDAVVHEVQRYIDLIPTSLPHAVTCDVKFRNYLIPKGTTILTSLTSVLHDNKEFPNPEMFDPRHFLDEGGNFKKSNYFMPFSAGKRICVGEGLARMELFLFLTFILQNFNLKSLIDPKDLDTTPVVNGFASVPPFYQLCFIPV
Chain of Receptor-type tyrosine-protein kinase FLT3 (Homo sapiens) (P36888 whole entry): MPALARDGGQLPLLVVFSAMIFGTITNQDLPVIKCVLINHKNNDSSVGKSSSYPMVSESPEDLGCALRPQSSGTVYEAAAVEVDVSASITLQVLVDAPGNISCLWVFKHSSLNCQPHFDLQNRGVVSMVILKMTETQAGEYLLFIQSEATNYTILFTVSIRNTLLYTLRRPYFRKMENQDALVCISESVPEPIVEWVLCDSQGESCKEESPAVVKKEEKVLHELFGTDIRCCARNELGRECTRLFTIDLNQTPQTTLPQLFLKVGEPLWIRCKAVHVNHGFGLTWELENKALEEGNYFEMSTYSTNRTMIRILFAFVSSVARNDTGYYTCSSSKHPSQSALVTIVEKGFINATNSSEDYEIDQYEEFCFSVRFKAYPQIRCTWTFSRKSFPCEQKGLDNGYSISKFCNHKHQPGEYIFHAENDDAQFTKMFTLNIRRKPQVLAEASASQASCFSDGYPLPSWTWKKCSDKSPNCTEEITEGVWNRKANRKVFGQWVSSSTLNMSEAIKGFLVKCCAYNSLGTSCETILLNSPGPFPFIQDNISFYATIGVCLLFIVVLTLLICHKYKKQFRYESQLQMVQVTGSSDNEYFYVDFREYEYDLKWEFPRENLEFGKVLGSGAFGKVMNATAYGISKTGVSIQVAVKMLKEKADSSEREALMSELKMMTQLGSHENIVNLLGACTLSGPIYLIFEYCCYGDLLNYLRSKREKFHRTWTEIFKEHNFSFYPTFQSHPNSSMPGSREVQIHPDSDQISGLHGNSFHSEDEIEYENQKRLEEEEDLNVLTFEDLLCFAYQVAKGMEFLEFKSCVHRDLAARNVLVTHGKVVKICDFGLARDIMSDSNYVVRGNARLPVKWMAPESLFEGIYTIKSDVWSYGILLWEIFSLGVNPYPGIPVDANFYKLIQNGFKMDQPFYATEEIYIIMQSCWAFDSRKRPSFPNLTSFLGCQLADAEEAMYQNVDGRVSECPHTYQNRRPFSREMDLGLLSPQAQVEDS
Chain of Cytochrome P450 2D6 (P10635 whole entry): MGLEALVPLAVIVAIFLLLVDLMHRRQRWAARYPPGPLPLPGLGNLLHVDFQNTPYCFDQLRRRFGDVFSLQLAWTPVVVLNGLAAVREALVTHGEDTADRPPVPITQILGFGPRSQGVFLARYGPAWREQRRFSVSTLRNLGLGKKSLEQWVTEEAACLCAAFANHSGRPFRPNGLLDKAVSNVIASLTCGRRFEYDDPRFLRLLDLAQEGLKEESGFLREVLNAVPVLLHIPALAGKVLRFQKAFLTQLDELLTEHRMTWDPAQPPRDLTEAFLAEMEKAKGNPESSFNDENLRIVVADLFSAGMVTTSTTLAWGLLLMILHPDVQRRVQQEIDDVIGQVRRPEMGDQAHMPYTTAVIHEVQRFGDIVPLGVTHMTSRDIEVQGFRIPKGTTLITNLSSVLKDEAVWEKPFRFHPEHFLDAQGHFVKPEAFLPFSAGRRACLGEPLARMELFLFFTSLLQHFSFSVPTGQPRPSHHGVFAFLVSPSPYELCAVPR

As to `c1ccc(-c2[nH]nc3ccccc23)cc1`, in data set [1], the inhibition entry was “inactive”. Besides, the outcome in data set [2] was inactive. In data set [3], this molecule displayed an IC50 of 12 µM.

`O=c1[nH]cc(F)c(=O)[nH]1` [FLUOROURACIL]: in data set [4], the inhibition in vivo at 15 mg/kg worked out at 46%.

As for `COc1cc(N2CCC(O)CC2)ccc1Nc1nc(Nc2ccccc2S(=O)(=O)C(C)C)c2cc[nH]c2n1`, in data set [3], the IC50 came to 0.37 µM.

Turning to `NS(=O)(=O)c1cccc(-c2n[nH]c3cccc(Cl)c23)c1`, the figures for the IC50 in [5] and in data set [3] were 1900 nM and 1.8 µM, respectively.

Take `NS(=O)(=O)c1cccc(-c2n[nH]c3ccc(C(=O)N[C@H]4CCc5ccccc54)cc23)c1`: the result in [2] was inactive.

The molecule `NCc1cccc(-c2n[nH]c3cccc(Cl)c23)c1` gave an IC50 in [3] of over 50 µM.

Turning to `NS(=O)(=O)c1cccc(-c2n[nH]c3ccccc23)c1`, the IC50 in data set [5] came to 1600 nM; in data set [3], 2.6 µM.

For `N#Cc1ccc2c(/C=C/c3ccncc3)n[nH]c2c1`, inhibition in [3] was half-maximal at 5 µM (IC50). This lies in the single-digit micromolar range.

`NS(=O)(=O)c1ccc(-c2n[nH]c3cccc(Cl)c23)cc1`: in [3], the IC50 is 18 µM.

`CCc1cccc(CC)c1NC(=O)Nc1ccc2[nH]nc(-c3cccc(S(N)(=O)=O)c3)c2c1`: the IC50 on Cytochrome P450 2C19 is over 1000 nM; in data set [5], 3.5 nM; in data set [8] it was 130 nM; on Cytochrome P450 1A2, over 10 µM; on Cytochrome P450 3A4 [10], 10 µM; on Cytochrome P450 3A4 [11], 1000 nM. Besides, the IC50 in [12] is 410 nM; against Cytochrome P450 2D6 it was over 10 µM; against Aurora kinase B, 2400 nM; against Cytochrome P450 2C9 it was 1700 nM. The Papp in data set [6] was under 21 ×10⁻⁶ cm/s. In data set [7], this molecule had a solubility of under 0.1 µg/mL. The molecule further showed a concentration for 50% growth inhibition (GI50) in data set [9] of over 50 µM.

Source of the values: ChEMBL document CHEMBL3352261, “Discovery of inhibitors of the mitotic kinase TTK based on N-(3-(3-sulfamoylphenyl)-1H-indazol-5-yl)-acetamides and carboxamides” (Bioorg Med Chem, 2014).
